Calls of active or inactive are those of the source. The rule behind the calls is not given here.

As usually defined, the Ki is the dissociation constant of the complex between target and ligand, obtained from inhibition or displacement.

The target in one assay is T1, Papain (Carica papaya) (UniProt P00784).
T1 sequence (whole entry): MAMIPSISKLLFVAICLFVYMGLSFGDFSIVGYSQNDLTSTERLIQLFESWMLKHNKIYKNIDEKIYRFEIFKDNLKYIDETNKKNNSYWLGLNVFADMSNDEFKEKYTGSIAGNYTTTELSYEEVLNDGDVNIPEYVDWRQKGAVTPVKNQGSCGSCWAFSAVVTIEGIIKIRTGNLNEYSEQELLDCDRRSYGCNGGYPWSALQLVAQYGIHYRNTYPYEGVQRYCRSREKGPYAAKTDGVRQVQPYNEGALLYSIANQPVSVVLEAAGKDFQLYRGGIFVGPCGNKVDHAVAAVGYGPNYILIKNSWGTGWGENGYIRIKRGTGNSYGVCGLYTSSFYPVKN
As to the kind of experiment: Inhibition of papaya papain assessed as p-nitroaniline release at 2.5 uM after 1 hr pre-inhibition using Bz-L-Tyr-pNA as a substrate by calorimetric assay.

Assay [1] can be described thus: Inhibition of chymotrypsin assessed as p-nitroaniline release after 30 mins pre-incubated with compound for 1 hr before addition of Bz-L-Tyr-pNA as a substrate by calorimetric assay. The method, boiled down:
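Chymotrypsin (commercial, used as received) pre-incubated 1 h with inhibitor in DMSO in sodium phosphate 0.05 M pH 7.0; aliquot then added to Bz-L-Tyr-pNA. Final: enzyme 1.0 µM, substrate 0.25 mM; DMSO controls. p-Nitroaniline release read at 405 nm for 30 min at rt to give residual activity. Triplicate or quadruplicate.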

Assay [2] is described as follows: Inhibition of chymotrypsin assessed as p-nitroaniline release measured for 15 mins using Bz-L-Tyr-pNA as a substrate by Dixon plot analysis. In a few lines:
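Ki from Dixon plots: chymotrypsin (final 0.5 µM) in sodium phosphate 0.05 M pH 7.0 with Bz-L-Tyr-pNA at 0.15–0.25 mM and inhibitor at 7.81, 15.63 or 31.25 µM (final), no preincubation. p-Nitroaniline read directly at 405 nm for 15 min; DMSO controls; quadruplicate.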

The nature of assay [3]: Inhibition of chymotrypsin assessed as p-nitroaniline release at 20 uM measured at every 6 mins for 15 mins using Bz-L-Tyr-pNA as a substrate. In a few lines:
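kinact: chymotrypsin mixed with inhibitor in sodium phosphate 0.05 M pH 7.0; aliquots moved into Bz-L-Tyr-pNA wells at 0–5 min, then all read at 405 nm for 15 min. Final enzyme 0.5 µM, substrate 250 µM, inhibitor 20 µM. Residual activity plotted against preincubation time.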

With `O=C(NCCS(=O)(=O)F)OCc1ccccc1`, the result (at Papain (Carica papaya); in assay [1]) was Active.
For `CC(C)[C@@H](CS(=O)(=O)F)NC(=O)OCC1c2ccccc2-c2ccccc21`, the result in assay [1] was Active.
For `CC(C)C[C@@H](CS(=O)(=O)F)NC(=O)OCc1ccccc1`, the outcome (on Papain (Carica papaya); in assay [1]) was Active.
As to `C[C@@H](CS(=O)(=O)F)NC(=O)OCc1ccccc1`, the result (at Papain (Carica papaya); in assay [1]) was Active. In addition, in assay [2], the Ki result is on record as “Not Active”.
Turning to `O=C(N[C@@H](Cc1ccccc1)CS(=O)(=O)F)OCc1ccccc1`, the outcome (on Papain (Carica papaya); in assay [1]) was Active.
For `O=S(=O)(F)Cc1ccccc1` [PHENYLMETHYLSULFONYLFLUORIDE], the Kinact in assay [3] was determined as 0.32 min⁻¹. For the same molecule, the Ki in assay [2] (read-out: Ki) was 13 µM.

(Values after ChEMBL document CHEMBL1764993, “Synthesis and biological evaluation of novel irreversible serine protease inhibitors using amino acid based sulfonyl fluorides as an electrophilic trap” (Bioorg Med Chem, 2011).)
